ChEMBL document CHEMBL4513216, “Probing the Open Global Health Chemical Diversity Library for Multistage-Active Starting Points for Next-Generation Antimalarials” (ACS Infect Dis, 2020)

Assay: Toxicity liver stage against HepG2, at 10uM
Type: cell-based
Parameters: test concentration 10 uM, cell line HepG2-A16-CD81EGFP
Settings: human, HepG2-A16-CD81EGFP cells; read-out: INHIBITION
Procedure, shortened: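 Uninfected HepG2-A16-CD81EGFP cells, 3 × 10^3 per well, 1536-well, plated on prespotted compound at 10 μM final, parasite-free screening media added to match infected plates; puromycin 10 μM positive, DMSO 0.5% negative; run in parallel with 48 h PbLuc assay at 37 °C, 5% CO2; viability by CellTiter-Glo luminescence, normalized to controls.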

Compound	cytotoxicity at 10 µM
NCCO[C@H]1C[C@@H](O)C12CCN(Cc1c(F)cccc1F)CC2	-20%
CCCc1cnc(C)nc1N1CCC(Cc2cccc(C(N)=O)c2)C1 (stereo not given)	3.52%
O=C(NCCC1=CCCCC1)c1cc(-c2ccc(O)cc2)n[nH]1	38.8%
CCC[C@H]1CN(S(=O)(=O)c2ccc(CC)s2)C[C@@H]1N	4.69%
CC(NC(=O)C1CCCC1)c1nncn1C(C)C (stereo not given)	6.89%
COc1cc(C(=O)N2CCC3(CC2)Nc2ccccc2NC3=O)ccn1	0.701%
CNC(=O)CC1COCCN1C(=O)C1(c2ccc(Cl)cc2)CCC1 (stereo not given)	5.33%
CCn1c(C2CCNCC2)nn(Cc2ccc(C(=O)NC)o2)c1=O	6.8%
CCSc1ncc(-c2cc(C3CC3)nc(N)c2C#N)cn1	6.99%
CN(Cc1c[nH]nc1-c1ccc(F)cc1F)Cc1nccn1C	2.5%
CC(C)Cc1cc(CNC(=O)c2cccc3c2OCC3)no1	-47.9%
CCc1cc(NC2CCS(=O)(=O)C2)nc(N2CCCCC2)n1 (stereo not given)	-3.15%
Cc1ccc(C(=O)N2CCCn3nc(CCC(=O)O)cc3C2)cc1Cl	-3.49%
Cc1ccc(C(=O)N[C@H]2CN(CCO)C[C@@H]2C2CC2)cc1Cl	6.93%
O=S(=O)(c1ccc(-c2cnco2)cc1)N1CCCC2(CCNCC2)CC1	-11.2%
O[C@H]1[C@H](NCCSc2ccccn2)c2ccccc2C12CCNCC2	-13.4%
CC(=O)N[C@@H]1Cc2ccccc2[C@H]1Nc1nnc(C2CC2)o1	-47.1%
Cc1cc(C(=O)N2CCN(Cc3ccco3)C(CCO)C2)cc(=O)[nH]1 (stereo not given)	-1.5%
CCCc1nc(CN(CC)C(=O)c2ccc3c(c2)nnn3C)no1	9.43%
COc1ccc(-n2nc(C3CC3)nc2CCn2cnnn2)cc1	-2.88%
O=C(CCOc1ccccc1)N1CCCC(c2ncc[nH]2)C1 (stereo not given)	-2.68%
COC(=O)[C@H](CSC)Nc1nc(C2CCCC2)nc2c1cnn2C	-52.6%
Cc1ccc(CS(=O)(=O)NCc2ccco2)cc1	-2.11%
O=S(=O)(Cc1ccc(F)cc1)NCc1ccco1	14.1%
CCc1nccn1C1CCCN(C(=O)c2ccc3c(c2)OCCO3)C1 (stereo not given)	-11.8%
CC(C)CC(=O)Nc1cccc(CNCc2cccs2)c1	0.25%
CC1CCN(CCCNC(=O)NC(C)c2nncn2C)CC1 (stereo not given)	-11.6%
CCOc1ncccc1CNC(=O)NC1CCOc2ccccc21 (stereo not given)	-9.65%

Compound	cytotoxicity at 10 µM
COc1ccc(C(=O)N2CCCC(n3nc(C)nc3C)C2)c(OC)c1 (stereo not given)	-18.2%
CC(C)c1n[nH]c(C2CN(C(=O)c3cc4c(s3)CCC4)CCO2)n1 (stereo not given)	-11%
COc1ccc(C)cc1C(=O)NC(CC(=O)O)c1cccs1 (stereo not given)	-16.3%
O=C(NCC(F)(F)F)C1CSCN1S(=O)(=O)c1ccccc1F (stereo not given)	-16.3%
CCc1cnc(CN(C)C2CCN(CCn3cc(C#N)cn3)C2)o1 (stereo not given)	-8.99%
Cn1cnc2c1CCN(Cc1nc(Cc3ccccc3)no1)C2	-7.99%
Cc1ccc(C(C)N(C)Cc2nc3c(cnn3C)c(=O)[nH]2)cc1 (stereo not given)	-3.91%
Cn1cnc2c1CCN(Cc1nc(-c3ccsc3)no1)C2	-3.29%
COc1ccc(CNCc2ccc(N3CCCCC3)nc2)cc1OC	1.92%
COC(=O)c1ccc(S(=O)(=O)NCc2cccnc2N(C)C)cc1	9.3%
CS(=O)(=O)c1ccccc1C(=O)NCCCN1CCc2ccccc2C1	1.01%
Cc1ccc(-c2nc(CN3CCN(S(=O)(=O)N(C)C)CC3)cs2)o1	6.81%
Cc1cc(C)n(CC2CCCN2C(=O)c2ccc3c(c2)OCO3)n1 (stereo not given)	-9.31%
Cc1cc(-c2nccs2)nc(C2CCN(Cc3ccc(F)cc3)CC2)n1	6.54%
CCc1nc2ccccc2c(=O)n1CC1(O)CCN(S(C)(=O)=O)CC1	-3.5%
CN1CCN(C(=O)[C@H]2CC[C@@H]3[C@@H](CCN3Cc3ccsc3)O2)CC1	1.07%
CCCN1CCC(c2nc3ccc(NCc4cccnc4)cn3n2)CC1	-121%
CC(CCc1ccccc1)NC(=O)CNCCCN(C)C (stereo not given)	-3.83%
COCC(=O)N1CCOC2(CCCN(c3cnccn3)C2)C1 (stereo not given)	7.83%
Cc1ccc(C(=O)N2CCC3(CC2)CCN(Cc2ccccn2)C3=O)o1	2.49%
COc1ccc(OCCc2sc(C3(O)CCCNCC3)nc2C)cc1 (stereo not given)	-14.9%
CS(=O)(=O)NCc1cc(=O)n2c(n1)CN(Cc1ccco1)CCC2	7.25%
O=C(c1c[nH]cn1)N1CCC(F)(F)C2(CCN(c3cnccn3)C2)C1 (stereo not given)	8.19%
COCCN1CCC2(COCc3cnc(N4CCOCC4)nc32)C1 (stereo not given)	11.6%
O=C1NC2(CCN(CC3CC3)CC2)CC1c1ccccc1 (stereo not given)	-7.64%
O=C(NCCc1cccs1)[C@]12COC[C@H]1CN(c1ncccn1)C2	-109%
Cc1nc(COCc2cnc3n2CCN(C)C3C)cs1 (stereo not given)	6.01%
